Bioassay records from PubChem BioAssay.
Many of the other results were omitted from the sample, so hits are more common in it than they were.
PvdQ acylase: P. aeruginosa PvdQ acylase inhibitors, primary screen, biochemical, fluorescence, plate reader and imaging, single point; purified PvdQ acylase; inhibition, % at 10 µM; hit rate 0.063% among 340,000; AID 488965, 2010; in the data active = inhibition above about 30%, passing the limit was not always enough
CHOP inhibitor: inhibitors of CHOP promoter induction, primary screen, cell-based, unfolded protein response, luciferase reporter; CHO-K1 CHOP-promoter luciferase, tunicamycin-induced, 15-18 h; inhibition, % at 10 µM; hit rate 3.8% among 220,000;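 active = compounds that reduced the stress-induced luciferase reporter signal by more than about 70% of percent inhibition, limit read from the data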
UPR CHOP act: activators of apoptotic CHOP UPR arm, primary screen, cell-based, CHO-CHOP luciferase reporter, luminescence, uHTS; hit rate 0.34% among 330,000; UPR activation; percent of tunicamycin response over DMSO baseline; activation, % at 10 µM; AID 449763, 2010;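 active = at 10 µM dose, activation of 40% or more, normalized to positive control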
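Evaluation: % reporter activation, DMSO baseline versus tunicamycin full activation; System: CHO-CHOP luciferase reporter cell line; Input: 500 cells/well; Incubation: 6 h compound treatment, 37 °C; Measured by: Steady-Glo luciferase luminescence; Dosing: one dose, 10 µM in 0.5% DMSO; Buffer or medium: F12 medium, 10% FBS; Benchmarks: positive tunicamycin 10 µg/mL, negative DMSO alone.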
UPR XBP1 act: activators of adaptive XBP1 UPR arm, primary screen, cell-based, CHO-XBP1 luciferase reporter, luminescence, uHTS; IRE1-XBP1 UPR activation; percent of tunicamycin response, DMSO as zero; activation, % at 20 µM; hit rate 0.33% among 330,000; AID 463104, 2010;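 active = versus positive control, 20 µM dose yields 30% or more activation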
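Test system: CHO-XBP1 luciferase reporter cells | Buffer or medium: Serum-containing F12 medium, 10% FBS | Schedule: 6 h compound exposure at 37 °C, 5% CO2 | Detection: Steady-Glo luciferase glow luminescence, 10 min after reagent addition | Read-out basis: Activation, % of tunicamycin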
Hits are given with their value; . = inactive; / = no result shown.

SMILES | PvdQ acylase | CHOP inhibitor | UPR CHOP act | UPR XBP1 act
CCOC(=O)CSc1nc2cc(S(=O)(=O)N3CCOCC3)ccc2n1CC | . | / | . | .
O=C(NCc1ccc(Cl)cc1)C(=O)NCC1OCCN1C(=O)c1cccs1 (stereo not given) | . | . | . | .
COC(=O)C1C(=O)C2=C(CC1C)Nc1ccccc1NC2c1cccs1 (stereo not given) | . | . | . | .
COC(=O)c1c(NC(=S)NN2CCOCC2)sc2c1CCCC2 | . | . | . | .
CCN1CCc2c(sc(NC(=O)Cc3ccccc3)c2C(N)=O)C1 | . | / | . | .
COc1ccc(NC(=O)CSc2nnc(-c3ccccc3)n2N)cc1 | . | . | . | .
COc1cccc(NC(=O)c2cc3c(=O)n4ccccc4nc3n(CC(C)C)c2=N)c1 | . | . | . | .
CN(Cc1ccc(-n2cccn2)cc1)C(=O)c1cnn2c1NC(c1ccco1)CC2C(F)(F)F (stereo not given) | . | 76 | / | /
CN(C)CCOC(=O)C12CC3(C)CC(C)(CC(C)(C3)C1)C2 | . | 94.0 | . | .
CCC1(CC)Cc2ccccc2-c2nc(NCCO)[nH]c(=O)c21 | . | . | . | .
CCOc1ccc(NC(=O)Cn2nnc3c(cnn3-c3ccc(F)cc3)c2=O)cc1 | . | 72.2 | . | .
Cc1cc(C)nc(N/N=C/C2=C(O)CC(c3ccc(F)cc3)CC2=O)n1 (stereo not given) | / | 75 | . | .
COc1ccc(-c2csc3ncn(-c4ccc(C)cc4)c(=O)c23)cc1OC | . | . | . | .
CCOC(=O)c1sc(NC(=O)Nc2ccccc2Cl)cc1C | . | 80 | . | .
O=C(CCNC(=O)C1CCN(S(=O)(=O)c2ccc(F)cc2)CC1)NCc1ccc(Cl)cc1 | . | / | . | .
Cc1ccc(CNC(=O)CO/N=C/c2ccc(C(C)(C)C)cc2)cc1 | . | 95 | . | .
CC(=O)C(Cl)C(=O)Nc1ccccc1 (stereo not given) | . | 83 | / | /
COc1ccccc1NC(=O)Cn1nnc(-c2ccccc2NC(=O)c2cnccn2)n1 | . | 89.9 | . | .
N#Cc1cc([N+](=O)[O-])ccc1Oc1cccc(/C=N/NC(=O)c2cccc(Cl)c2)c1 | 63.0 | . | . | .
CC(C)CCNC(=O)c1ccc(CSCc2cccc(F)c2)o1 | . | 90.3 | . | .
O=C(CC1SC(=O)N(Cc2ccccc2Cl)C1=O)Nc1nccs1 (stereo not given) | . | . | . | .
CC[n+]1c(/C=C/c2c[nH]c3ccccc23)ccc2cc(C)ccc21 | . | 75.3 | . | .
CCCN(CCC)C1Sc2ccc(C(=O)OC)cc2NC1=O (stereo not given) | . | 82 | . | .
CN(C)C/C(Cl)=C(\Cl)c1ccccc1 | . | 77 | . | .
O=C(N/N=C/c1cccc(C(F)(F)F)c1)C1CCN(c2ncc(C(F)(F)F)cc2Cl)CC1 | . | 83.2 | . | .
SMILES | PvdQ acylase | CHOP inhibitor | UPR CHOP act | UPR XBP1 act
CCn1c(Cc2cccs2)nnc1SCC(=O)NC(C)(C)C | . | . | . | .
COc1cc2c(cc1C1C(C#N)=C(N)OC3=C1C(=O)CC(C)(C)C3)OCO2 (stereo not given) | . | / | . | .
CN(C)CCCn1c(SCC(=O)N2c3ccccc3Sc3ccccc32)nc2ccccc2c1=O | . | . | / | /
Cc1ccsc1C(=O)NCCc1c[nH]c2ccccc12 | . | / | . | .
Cc1nn(-c2nc(-c3ccco3)cc(C(F)(F)F)n2)c(C)c1Cl | . | 88 | . | .
COC(=O)c1ccc2nc(NC(=O)CSCC(=O)OCC(=O)c3ccccc3)sc2c1 | . | . | . | .
CC12C(=O)N(c3ccccn3)C(=O)C1C1C=CC2C1 (stereo not given) | . | 75 | . | .
CCCCC(=O)N(CCOC)c1nnc(-c2ccccc2C)s1 | . | 73.5 | . | .
CC(C)(C)c1nnc2sc(SCC(=O)N3CCCCC3)nn2c1=O | . | / | . | .
Cn1ncc(Cl)c1C(=O)Nc1cccc(Cl)c1 | . | . | . | .
O=C(NCC(=O)N1CCCCCC1)c1ccc(Cl)cc1 | . | / | . | .
Cc1ccc(C(=O)Nc2ccc(N3CCN(C)CC3)cc2)c(Cl)c1 | . | / | . | .
CCc1ccc(NC(=O)NCC2CCN(Cc3cccc(Cl)c3)CC2)cc1 | . | / | . | .
Clc1ccc(-c2nc3ccccc3n2OCc2ccccc2)cc1 | . | 80.5 | . | .
